In ChEMBL document CHEMBL3271961, “Dibenztroponeacetic and -propionic acids. Potent new antiinflammatory agents” (1977):

Key:
Rattus norvegicus [1] = assay: Antiinflammatory activity in rat assessed as inhibition of carrageenan-induced paw edema administered into pad of right hind paw 1 hr before carrageenan challenge measured after 4 hrs relative to phenylbutazone; format: functional; conditions: in the assay text read “administered po” for “administered into pad of right hind paw”
In short: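 Female rats, 80-90 g, gavaged with test material in 1 mL aqueous vehicle. One hour later, 0.05 mL of 1% carrageenan in 0.9% NaCl injected into the right hind paw pad. Rats killed 4 h after dosing. Both hind paws weighed, and the percent weight increase of the inflamed paw calculated. Six rats per group. Phenylbutazone standard usually at 3.6, 11 and 33 mg/kg.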

Mus musculus = assay: Analgesic activity in po dosed mouse assessed as inhibition of phenylquinone-induced writhing measured up to 10 mins relative to aspirin; format: functional
In short: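 Male mice, 18-20 g, dosed orally in aqueous vehicle at time zero. Writhing induced 20 min later by ip injection of 0.25 mL 0.02% phenylquinone, then counted over the next 10 min. Groups of usually 8-10 mice. Aspirin standard given at 16.5, 50 and 150 mg/kg. Relative potency determined graphically or by Finney's methods.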

Rattus norvegicus [2] = assay: Antiarthritic activity in po dosed rat assessed as inhibition of adjuvant-induced arthritis administered twice daily for 17 days measured on day 18 relative to indomethacin
Rattus norvegicus [3] = assay: Antiinflammatory activity in po dosed rat assessed as inhibition of carrageenan immersed cotton pellet-induced granuloma administered daily once for 7 days measured one day after last dose relative to indomethacin; format: functional
In short: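 Two 50-mg cotton pellets, soaked 24 h in 1% carrageenan, dried, then dipped in 1% penicillin G/1% streptomycin, implanted sc dorso-lumbar in 180-200 g rats (one sex per test). Daily oral dosing for 7 days. Next day, pellets with granulomas removed, dried 24 h at 100 °C, weighed. Usually nine rats/group. Indomethacin standard at 0.5, 1, 2, 4 mg/kg/day.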

## CCN(C)CCOC(=O)C(C)c1ccc2c(=O)c3ccccc3ccc2c1 (racemic)
Rattus norvegicus [1]
  Ratio: 20
Mus musculus
  Ratio: <2

## COC(=O)C(C)c1ccc2c(=O)c3ccccc3ccc2c1 (racemic)
Rattus norvegicus [1]
  Ratio: 11
Mus musculus
  Ratio: 2

## COC(=O)C(C)c1ccc2c(=O)c3ccccc3ccc2c1 (stereo not drawn)
Rattus norvegicus [2]
  Ratio: 2
Rattus norvegicus [1]
  Ratio: 15

## CC(C(=O)O)c1ccc2c(=O)c3ccccc3ccc2c1 (racemic)
Rattus norvegicus [1]
  Ratio: 44
Mus musculus
  Ratio: 12

## CC(C)CCOC(=O)C(C)c1ccc2c(=O)c3ccccc3ccc2c1 (racemic)
Rattus norvegicus [1]
  Ratio: 6
Mus musculus
  Ratio: 1.7

## O=C(O)Cc1ccc2c(=O)c3ccccc3ccc2c1
Rattus norvegicus [2]
  Ratio: 0.1
Rattus norvegicus [3]
  Ratio: 0.1
Rattus norvegicus [1]
  Ratio: 6
Mus musculus
  Ratio: 2

## CC(C(=O)OCCN1CCCCC1)c1ccc2c(=O)c3ccccc3ccc2c1 (racemic)
Rattus norvegicus [1]
  Ratio: 15
Mus musculus
  Ratio: <2

## CC(C(=O)OCCN(C)C)c1ccc2c(=O)c3ccccc3ccc2c1 (single isomer, unassigned; (+))
Rattus norvegicus [1]
  Ratio: 45

## CC(C(=O)OCCCCN(C)C)c1ccc2c(=O)c3ccccc3ccc2c1 (racemic)
Rattus norvegicus [1]
  Ratio: 7
Mus musculus
  Ratio: <3

## CC(C(=O)[O-])c1ccc2c(=O)c3ccccc3ccc2c1.[Na+] (stereo not drawn)
Rattus norvegicus [1]
  Ratio: 62

## CC(C(=O)O)c1ccc2c(=O)c3ccccc3ccc2c1 (single isomer, unassigned; (-))
Rattus norvegicus [1]
  Ratio: 1.5
Mus musculus
  Ratio: 1.5

## CCN(CC)CCOC(=O)C(C)c1ccc2c(=O)c3ccccc3ccc2c1.Cl (racemic)
Rattus norvegicus [1]
  Ratio: 14
Mus musculus
  Ratio: 10

## CCCCCCCCCCCCOC(=O)C(C)c1ccc2c(=O)c3ccccc3ccc2c1 (racemic)
Rattus norvegicus [1]
  Ratio: 15
Mus musculus
  Ratio: <0.5

## COC(=O)Cc1ccc2c(=O)c3ccccc3ccc2c1
Rattus norvegicus [1]
  Ratio: 3
Mus musculus
  Ratio: <1

## CC(C(=O)OCCN1CCOCC1)c1ccc2c(=O)c3ccccc3ccc2c1.Cl (racemic)
Rattus norvegicus [1]
  Ratio: 9
Mus musculus
  Ratio: <1

## CC(O)(C(=O)O)c1ccc2c(=O)c3ccccc3ccc2c1 (racemic)
Rattus norvegicus [1]
  Ratio: <0.5
Mus musculus
  Ratio: 1.5

## CCCCCCCCCCCCCCCCCCCCOC(=O)C(C)c1ccc2c(=O)c3ccccc3ccc2c1 (racemic)
Rattus norvegicus [1]
  Ratio: <=1
Mus musculus
  Ratio: <0.5

## CC(C)(C(=O)O)c1ccc2c(=O)c3ccccc3ccc2c1
Rattus norvegicus [1]
  Ratio: 0.5

## CCC(C(=O)O)c1ccc2c(=O)c3ccccc3ccc2c1 (racemic)
Rattus norvegicus [1]
  Ratio: 7
Mus musculus
  Ratio: 2

## CC(C(=O)O)c1ccc2c(=O)c3ccccc3ccc2c1 (single isomer, unassigned; (+))
Rattus norvegicus [1]
  Ratio: 68
Mus musculus
  Ratio: 20

## C=C(C(=O)O)c1ccc2c(=O)c3ccccc3ccc2c1
Rattus norvegicus [1]
  Ratio: 4
Mus musculus
  Ratio: 1

## CC(C(=O)OCCN(C)C)c1ccc2c(=O)c3ccccc3ccc2c1 (racemic)
Rattus norvegicus [1]
  Ratio: 30
Mus musculus
  Ratio: 7
